Measured values reported in ChEMBL document CHEMBL4715715, “Synthesis and biological evaluation of arylcinnamide linked combretastatin-A4 hybrids as tubulin polymerization inhibitors and apoptosis inducing agents” (Bioorg Med Chem Lett, 2016).

How the values were obtained:
MCF7 [1] = experiment: Antiproliferative activity against human MCF7 cells assessed as cell growth inhibition measured after 48 hrs by SRB assay; format: functional
Procedure, shortened: (§1)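 Sulforhodamine B (SRB) cell-staining assay across a panel of human cancer lines. Growth inhibition is reported as GI50.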

DU-145 = experiment: Antiproliferative activity against human DU-145 cells assessed as cell growth inhibition measured after 48 hrs by SRB assay; format: functional; procedure, shortened: as §1
HOP-62 = experiment: Antiproliferative activity against human HOP-62 cells assessed as cell growth inhibition measured after 48 hrs by SRB assay; format: functional; procedure, shortened: as §1
HeLa = experiment: Antiproliferative activity against human HeLa cells assessed as cell growth inhibition measured after 48 hrs by SRB assay; format: functional; procedure, shortened: as §1
K562 = experiment: Antiproliferative activity against human K562 cells assessed as cell growth inhibition measured after 48 hrs by SRB assay; format: functional; procedure, shortened: as §1
SK-OV-3 = experiment: Antiproliferative activity against human SK-OV-3 cells assessed as cell growth inhibition measured after 48 hrs by SRB assay; format: functional; procedure, shortened: as §1
COLO 205 = experiment: Antiproliferative activity against human COLO 205 cells assessed as cell growth inhibition measured after 48 hrs by SRB assay; format: functional; procedure, shortened: as §1
MIA PaCa-2 = experiment: Antiproliferative activity against human MIA Paca-2 cells assessed as cell growth inhibition measured after 48 hrs by SRB assay; format: functional; procedure, shortened: as §1
MCF7 [2] = experiment: Cell cycle arrest in human MCF7 cells assessed as accumulation at sub-G1 phase at 50 nM measured after 48 hrs by propidium iodide staining based flow cytometry (reference value: 2.4 %); format: functional
Procedure, shortened: (§2)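 MCF-7 cells were treated at 50 and 100 nM for 48 h. Cell-cycle phase distribution (sub-G1, G0/G1, S, G2/M %) was read by flow cytometry against untreated control.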

MCF7 [3] = experiment: Cell cycle arrest in human MCF7 cells assessed as accumulation at G0/G1 phase at 50 nM measured after 48 hrs by propidium iodide staining based flow cytometry (reference value: 85.3 %); format: functional; procedure, shortened: as §2
MCF7 [4] = experiment: Cell cycle arrest in human MCF7 cells assessed as accumulation at S phase at 50 nM measured after 48 hrs by propidium iodide staining based flow cytometry (reference value: 3.1 %); format: functional; procedure, shortened: as §2
MCF7 [5] = experiment: Cell cycle arrest in human MCF7 cells assessed as accumulation at G2/M phase at 50 nM measured after 48 hrs by propidium iodide staining based flow cytometry (reference value: 8.44 %); format: functional; procedure, shortened: as §2
MCF7 [6] = experiment: Cell cycle arrest in human MCF7 cells assessed as accumulation at sub-G1 phase at 100 nM measured after 48 hrs by propidium iodide staining based flow cytometry (reference value: 2.4 %); format: functional
MCF7 [7] = experiment: Cell cycle arrest in human MCF7 cells assessed as accumulation at G0/G1 phase at 100 nM measured after 48 hrs by propidium iodide staining based flow cytometry (reference value: 85.3 %); format: functional
MCF7 [8] = experiment: Cell cycle arrest in human MCF7 cells assessed as accumulation at S phase at 100 nM measured after 48 hrs by propidium iodide staining based flow cytometry (reference value: 3.1 %); format: functional
MCF7 [9] = experiment: Cell cycle arrest in human MCF7 cells assessed as accumulation at G2/M phase at 100 nM measured after 48 hrs by propidium iodide staining based flow cytometry (reference value: 8.44 %); format: functional
Sus scrofa = species on record: Sus scrofa; experiment: Inhibition of porcine brain tubulin polymerization at 3 uM measured after 1 hr in presence of GTP by fluorescence assay relative to control; format: tissue-based
Procedure, shortened: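 Tubulin polymerization was followed by fluorescence (excitation 360 nm, emission 420 nm) for 1 h at 37 °C. Compounds were at 3 μM final, with and without compound. Values are mean ± SD of two experiments done in triplicate.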

[10] = Inhibition of porcine brain tubulin polymerization measured after 1 hr in presence of GTP by fluorescence assay; format: tissue-based, Sus scrofa
Procedure, shortened: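 Tubulin assembly followed by the rise in fluorescence (ex 360 nm, em 420 nm) over 1 h at 37 °C. Compounds tested at a final 3 μM with a reference control. IC50 defined as the concentration inhibiting 50% of tubulin assembly. Mean ± SD of two experiments in triplicate.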

MCF7 [11] = experiment: Induction of apoptosis in human MCF7 cells assessed as early apoptotic cells at 50 nM measured after 48 hrs by annexinV-FITC/propidium iodide staining based flow cytometry (reference value: 4.4 %); format: functional
Procedure, shortened: (§3)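 MCF-7 cells were treated at 50 and 100 nM for 48 h. Annexin V-FITC/PI dual staining was read by flow cytometry. Cells were quadrant-gated as UL, UR, LL and LR, with untreated control alongside.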

MCF7 [12] = experiment: Induction of apoptosis in human MCF7 cells assessed as necrotic cells at 50 nM measured after 48 hrs by annexinV-FITC/propidium iodide staining based flow cytometry (reference value: 0.1 %); format: functional; procedure, shortened: as §3
MCF7 [13] = experiment: Induction of apoptosis in human MCF7 cells assessed as early apoptotic cells at 100 nM measured after 48 hrs by annexinV-FITC/propidium iodide staining based flow cytometry (reference value: 4.4 %); format: functional
MCF7 [14] = experiment: Induction of apoptosis in human MCF7 cells assessed as necrotic cells at 100 nM measured after 48 hrs by annexinV-FITC/propidium iodide staining based flow cytometry (reference value: 0.1 %); format: functional
MCF7 [15] = experiment: Induction of apoptosis in human MCF7 cells assessed as activation of caspase 9 at 100 nM measured after 48 hrs by fluorescence assay relative to control; format: functional
Procedure, shortened: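 MCF-7 breast cancer cells treated at 100 nM for 48 h. Caspase-9 activity compared with untreated control. Mean ± SD of two experiments each run in triplicate.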

MCF7 [16] = experiment: Induction of apoptosis in human MCF7 cells assessed as live cells at 50 nM measured after 48 hrs by annexinV-FITC/propidium iodide staining based flow cytometry (reference value: 95 %)
MCF7 [17] = experiment: Induction of apoptosis in human MCF7 cells assessed as live cells at 100 nM measured after 48 hrs by annexinV-FITC/propidium iodide staining based flow cytometry (reference value: 95 %)
MCF7 [18] = experiment: Induction of apoptosis in human MCF7 cells assessed as late apoptotic cell population at 50 nM measured after 48 hrs by Annexin V-FITC/PI staining based flow cytometry (reference value: 1 %)
MCF7 [19] = experiment: Induction of apoptosis in human MCF7 cells assessed as late apoptotic cell population at 100 nM measured after 48 hrs by Annexin V-FITC/PI staining based flow cytometry (reference value: 1 %)
MCF7 [20] = experiment: Induction of apoptosis in human MCF7 cells assessed as early apoptotic cell population at 50 nM measured after 48 hrs by Annexin V-FITC/PI staining based flow cytometry (reference value: 0.7 %)
MCF7 [21] = experiment: Induction of apoptosis in human MCF7 cells assessed as early apoptotic cell population at 100 nM measured after 48 hrs by Annexin V-FITC/PI staining based flow cytometry (reference value: 0.7 %)
MCF7 [22] = experiment: Induction of apoptosis in human MCF7 cells assessed as late apoptotic cells at 50 nM measured after 48 hrs by annexinV-FITC/propidium iodide staining based flow cytometry (reference value: 0.6 %)
MCF7 [23] = experiment: Induction of apoptosis in human MCF7 cells assessed as late apoptotic cells at 100 nM measured after 48 hrs by annexinV-FITC/propidium iodide staining based flow cytometry (reference value: 0.6 %)

| Compound | GI50 (MCF7 [1]) [nM] | GI50 (DU-145) [nM] | GI50 (HOP-62) [nM] | GI50 (HeLa) [nM] | GI50 (K562) [nM] | GI50 (SK-OV-3) [nM] | GI50 (COLO 205) [nM] | GI50 (MIA PaCa-2) [nM] | Activity (MCF7 [2]) [%] | Activity (MCF7 [3]) [%] | Activity (MCF7 [4]) [%] | Activity (MCF7 [5]) [%] | Activity (MCF7 [6]) [%] | Activity (MCF7 [7]) [%] | Activity (MCF7 [8]) [%] | Activity (MCF7 [9]) [%] | inhibition (Sus scrofa) [%] | IC50 [10] [nM] | Activity (MCF7 [11]) [%] | Activity (MCF7 [12]) [%] | also measured |
| --- | --- | --- | --- | --- | --- | --- | --- | --- | --- | --- | --- | --- | --- | --- | --- | --- | --- | --- | --- | --- | --- |
| COc1ccc(/C=C/C(=O)Nc2c(/C=C\c3cc(OC)c(OC)c(OC)c3)ccc(OC)c2O)cc1OC | 56 | 60 | 90 | 7500 | 94 | 99 | 99 | 29900 | 2.56 | 78.55 | 2.86 | 15.25 | 3.65 | 28.16 | 0.35 | 64.29 | 69.2 | 1970 | 8.4 | 0.9 | Activity (MCF7 [13]): 14.8%; Activity (MCF7 [14]): 0.7%; fold change (FC) (MCF7 [15]): 2; live cells (MCF7 [16]): 89%; live cells (MCF7 [17]): 82.2%; Activity (MCF7 [18]): 12%; Activity (MCF7 [19]): 22.5%; Activity (MCF7 [20]): 0.8%; Activity (MCF7 [21]): 7.2%; late apoptotic cells (MCF7 [22]): 1.8%; late apoptotic cells (MCF7 [23]): 2.3% |
| COc1ccc(/C=C\c2cc(OC)c(OC)c(OC)c2)c(NC(=O)/C=C/c2ccc(F)c(F)c2)c1O | 31 | 45 | 43600 | 29200 | 99 | 29800 | 74900 | 74000 | 2.99 | 70.02 | 1.46 | 23.58 | 3.07 | 27.47 | 0.52 | 66.13 | 73.7 | 1050 | 10.5 | 1.1 | Activity (MCF7 [13]): 31.4%; Activity (MCF7 [14]): 0.7%; fold change (FC) (MCF7 [15]): 2; live cells (MCF7 [16]): 86.4%; live cells (MCF7 [17]): 63.1%; Activity (MCF7 [18]): 22.8%; Activity (MCF7 [19]): 26%; Activity (MCF7 [20]): 6.5%; Activity (MCF7 [21]): 6.2%; late apoptotic cells (MCF7 [22]): 2%; late apoptotic cells (MCF7 [23]): 4.7% |
